The values below come from ChEMBL document CHEMBL1123882, “Potential antitumor agents. 51. Synthesis and antitumor activity of substituted phenazine-1-carboxamides” (J Med Chem, 1987).

Data set [1] can be described thus: Lipophilicity (HPLC). The class given is physicochemical.
For another data set, the system named is L1210. The data set can be described thus: Nanomolar concentration required to reduce the growth of L1210 cells in culture to 50% of control values after 70 h (in vitro). To be noted: Mus musculus, L1210, 70 h. The class given is functional, cell-based. Summed up:
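L1210 cells were grown in culture with drug for 70 h. IC50 is the drug concentration (nM) reducing growth to 50% of control values.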

Data set [2] deals with Lewis lung carcinoma cell line. The experiment in a line: (§1) Average increase in life span of treated animals over control groups of tumor-bearing untreated animals when given at optimal dose; NA means no significant activity (in vivo). The class given is functional, organism-based. To be noted: Mus musculus. Summed up: (§2)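 Mice received drug ip as a solution in 0.1 mL 30% v/v EtOH/water at the optimal dose. For P388, 10^6 cells were inoculated ip and drug given on days 1, 5 and 9. For LL, 10^6 cells were inoculated iv and drug given on days 5, 9 and 13. ILS is the mean life-span increase over untreated tumor-bearing controls, significant above 20% (P388) or 40% (LL). Groups were of six. NA means no significant activity up to acutely toxic doses.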

Data set [3] relates to P388. Described as §1. The class given is functional, organism-based. To be noted: Mus musculus. Summed up:
as §2

Data set [4] deals with P388. The data set can be described thus: Optimal dose in mg/kg administered intraperitoneally on days 1,5 and 9 required to inhibit the growth of P388 leukemia cells was determined (in vivo). The class given is functional, Mus musculus. Summed up: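 Mice were inoculated ip with 10^6 P388 cells. Drug was given ip as a solution in 0.1 mL 30% v/v EtOH/water on days 1, 5 and 9. The optimal dose (mg/kg per day) is the one giving maximal increase in life span; survivors were scored at 50 days, in groups of six.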

In data set [5] the test system is Lewis lung carcinoma cell line. The data set can be described thus: (§3) Optimal dose required after intraperitoneal administration on days 5,9 and 13 to inhibit the growth of lewis lung carcinoma (LL) cells was determined (in vivo). The class given is functional, Mus musculus. Summed up: (§4)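 Mice were inoculated iv with 10^6 Lewis lung cells. Drug was given ip in 0.1 mL 30% v/v EtOH/water on days 5, 9 and 13. The optimal dose (mg/kg per day) is the one giving maximal increase in life span; survivors were scored at 60 days, in groups of six.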

The test system of data set [6] is Lewis lung carcinoma cell line. The experiment in a line: Average increase in life span of treated animals over control groups of tumor-bearing untreated animals when given at optimal dose of 25 mg/kg/day; NA means no significant activity (in vivo). The class given is functional, organism-based. Particulars: Mus musculus, in the assay text read “225 mg/kg/day” for “25 mg/kg/day”. A digest of the protocol:
as §2

The test system of data set [7] is P388. The data set can be described thus: Average increase in life span of treated animals over control groups of tumor-bearing untreated animals when given at optimal dose of 150 mg/kg/day;NA means no significant activity (in vivo). The class given is functional, organism-based. To be noted: Mus musculus. Summed up:
as §2

Data set [8] in a line: (§5) Average increase in life span of treated animals over control groups of tumor-bearing untreated animals when given at optimal dose (in vivo). The class given is functional, Mus musculus. Summed up: (§6)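 Mice inoculated ip with 10^6 P388 cells (drug ip on days 1, 5, 9) or iv with 10^6 Lewis lung cells (drug ip on days 5, 9, 13). Drug given as a solution in 0.1 mL 30% v/v EtOH/water, in mg/kg per day. Value is the average life-span increase versus untreated tumor-bearing controls at the optimal dose. Significance thresholds: ILS >20% (P388), >40% (LL). Groups of six.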

The test system of data set [9] is P388. The description is as §5. The class given is functional, Mus musculus. A digest of the protocol:
as §6

The nature of data set [10]: as §3. The class given is functional, Mus musculus. Summed up: as §4
Data set [11] concerns Lewis lung carcinoma cell line. The experiment in a line: Average increase in life span of treated animals over control groups of tumor-bearing untreated animals when given at optimal dose;NA means no significant effect (in vivo). The class given is functional, organism-based. Particulars: Mus musculus. Summed up: as §2
In data set [12] the test system is Lewis lung carcinoma cell line. The data set can be described thus: Average increase in life span of treated animals over control groups of tumor-bearing untreated animals when given at optimal dose;NA means no significant activity (in vivo). The class given is functional, organism-based. Particulars: Mus musculus. A digest of the protocol: as §2

Regarding `O=C(NCCN1CCOCC1)c1cccc2nc3ccccc3nc12`, in data set [1], the Rm is given as -0.21. For the same compound, the IC50 (usually the midpoint of a concentration-inhibition curve) with L1210 turned out to be 11000 nM. Besides, the ILSmax entry (in [2]; with P388 [3]) was “Not significant” in each case. The OD (in the data set with P388 [4]; in [5]) was 225 mg/kg/day in each case.

As to `CN(C)CCCNC(=O)c1cccc2nc3ccccc3nc12`, the Rm in data set [1] is recorded as -0.21. In addition, the half-maximal inhibitory concentration (IC50) in the data set on L1210 came out at 1500 nM. Also, the ILSmax entry (in [6]; in the data set with P388 [7]) was “Not significant” throughout. The OD with P388 [4] is 150 mg/kg/day; in data set [5], 225 mg/kg/day.

In the case of `CN(C)CCNC(=O)c1cccc2c1nc1ccccc1[n+]2[O-]`, in data set [1], the Rm was -0.58. The compound also showed an IC50 in the data set with L1210 of 3000 nM. The OD (in the data set on P388 [4]; in data set [10]) was 150 mg/kg/day in each case. Moreover, the ILS max in data set [8] came to 51; with P388 [9], 81.

With `Cc1ccc(C(=O)NCCN(C)C)c2nc3ccccc3nc12`, the Rm in data set [1] came to 0.08. Further, half-maximal inhibition in the data set with L1210 (IC50) was put at 400 nM. Also, the ILS max result in data set [11] is “Not significant”; in the data set with P388 [9] it was 28. The figures for the OD (with P388 [4]; in data set [5]) were 100 mg/kg/day and 150 mg/kg/day, respectively.

`CN(C)CCCCNC(=O)c1cccc2nc3ccccc3nc12` registered a Rm in [1] of -0.11. Also, the half-maximal inhibitory concentration (IC50) in the data set with L1210 was found to be 1170 nM. The ILS max result in [12] was “Not significant”; with P388 [9], 49. In addition, the OD was determined as 150 mg/kg/day with P388 [4] and 225 mg/kg/day in data set [5].

Take `COc1ccc(C(=O)NCCN(C)C)c2nc3ccccc3nc12`: the Rm in [1] is recorded as -0.41. This compound returned an IC50 in the data set with L1210 of 550 nM. Moreover, the ILSmax entry in the data set on P388 [3] is “Not significant”. For the same compound, the OD in the data set with P388 [4] worked out at 225 mg/kg/day.

In [1], `O=C(NCCNCCO)c1cccc2nc3ccccc3nc12` showed a Rm of -0.32. Moreover, in the data set on L1210, the IC50 stood at 2000 nM. Also, the ILS max result (in [2]; in the data set with P388 [3]) was “Not significant” each time. For the same compound, the OD (with P388 [4]; in data set [5]) was 65 mg/kg/day throughout.

In [1], `COc1cccc2nc3c(C(=O)NCCN(C)C)cccc3nc12` came in with a Rm of -0.44. Further, half-maximal inhibition with L1210 (IC50) was put at 5000 nM. Besides, in the data set on P388 [3], the ILSmax result is “Not significant”. In the data set with P388 [4], this compound had an OD of 150 mg/kg/day.

In data set [1], `COc1ccc2nc3c(C(=O)NCCN(C)C)cccc3nc2c1` gave a Rm of -0.27. In the data set with L1210, this compound came in with a concentration for half-maximal inhibition (IC50) of 4100 nM. Also, the ILSmax result (in [2]; with P388 [3]) was “Not significant” each time. The OD in the data set with P388 [4] is 100 mg/kg/day; in data set [5] it was 150 mg/kg/day.
